SENP8 block-1 – human SENP8 protease inhibitors, primary screen, biochemical, fluorescence, Nedd8 protein substrate, uHTS; inhibition, % at 20 µM; Sentrin-specific protease 8 (Homo sapiens), Q96LD8; 0.64% of 360,000 active; recombinant SENP8; in the data active means inhibition mostly above about 40%, no sharp cut-off; inactive means mostly below about 27%
SENP8 block-2 – SENP8 protease inhibitors, primary screen, biochemical, luminescence. inhibition, % at 10 µM. Sentrin-specific protease 8 (Homo sapiens), Q96LD8. purified SENP8, Z-RLRGG-aminoluciferin cleavage. 1.2% of 330,000 active. AID 2540, 2010; in the data active means inhibition above about 50%
SENP7 inh – SENP7 protease inhibitors, primary screen, biochemical, luminescence, uHTS; AID 434973, 2010; Sentrin-specific protease 7 (Homo sapiens), Q9BQF6; 1.5% of 330,000 active; inhibition, % at 5 µM; recombinant SENP7, Z-RLRGG-aminoluciferin luminescence, 40 min;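 active means inhibition above about 50% at the single test dose, limit read from the data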;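 further: plate controls were DMSO with enzyme for no effect and no enzyme buffer wells for full effect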
Apaf1 inhib – inhibitors of human Apaf-1 apoptosome, primary screen, biochemical, DEVD-Rh110 fluorescence, uHTS; Apoptotic protease-activating factor 1 (Homo sapiens), O14727; reconstituted apoptosome caspase-3 activity; inhibition, % at 20 µM; 0.71% of 330,000 active; AID 489030, 2010; active means inhibition of at least 40% at 20 µM;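 further: plate controls were DMSO wells for no effect and DEVD-CHO caspase inhibitor wells for full effect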
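System – cell-free apoptosome with Apaf-1, procaspase-3 and caspase-9 · Buffer or medium – pH 7.5 Hepes buffer with CHAPS, BSA, DTT · Also added – cytochrome c with DEVD-Rh110 · Times – 30 min compound preincubation, 50 min activation, room temperature · Technique – Rh110 fluorescence intensity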
SENP1 inh – human SENP1 catalytic domain inhibitors, primary screen, biochemical, FRET, uHTS. recombinant SENP1 catalytic domain, CyPet-SUMO1-YPet FRET cleavage. inhibition, % at 10 µM. 0.21% of 360,000 active. AID 624204, 2012;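 active means inhibition at least 30% at 10 µM, raw YFP signal under a set limit, fluorescence ratio 0.5 to 1.5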;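 further: 0% = enzyme with DMSO and 100% = no enzyme wells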
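Assay system – human recombinant His6-tagged SENP1 catalytic domain enzyme · Input – SENP1 enzyme, 20 pM final · Buffer or medium – Tris pH 8 buffer plus EDTA, NaCl, BME, BSA, NP40, catalase · Schedule – 50 min reaction at room temperature · Technique – FRET read of cyan and yellow fluorescence · Control set – no-enzyme wells low, DMSO-plus-enzyme wells high control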
SENP6 inh – SENP6 protease inhibitors, primary screen, biochemical, luminescence, uHTS; 1.8% of 330,000 active; AID 2599, 2010; Sentrin-specific protease 6 (Homo sapiens), Q9GZR1; Recombinant SENP6 catalytic domain, aminoluciferin luminescence; inhibition, % at 10 µM;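 active means inhibition above about 50% at the single tested dose, limit read from the data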;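 further: plate controls were DMSO wells with enzyme for no effect and DMSO wells lacking enzyme for full effect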
Target sequence (Q9GZR1 628-1112 limits assumed): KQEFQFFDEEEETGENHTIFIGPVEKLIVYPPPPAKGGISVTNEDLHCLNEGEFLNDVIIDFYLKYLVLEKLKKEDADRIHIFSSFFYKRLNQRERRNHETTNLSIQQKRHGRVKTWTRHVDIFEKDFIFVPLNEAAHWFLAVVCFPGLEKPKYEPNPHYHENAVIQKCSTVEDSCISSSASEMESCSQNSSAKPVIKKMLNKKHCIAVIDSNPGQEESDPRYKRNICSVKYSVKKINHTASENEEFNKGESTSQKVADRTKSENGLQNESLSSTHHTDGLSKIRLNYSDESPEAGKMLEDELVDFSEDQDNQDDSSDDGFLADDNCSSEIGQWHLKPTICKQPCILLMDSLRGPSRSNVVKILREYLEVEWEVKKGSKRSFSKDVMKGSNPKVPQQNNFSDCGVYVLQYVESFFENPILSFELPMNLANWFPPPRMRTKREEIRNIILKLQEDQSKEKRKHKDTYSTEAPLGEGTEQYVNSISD
SENP8 confirm – SENP8 protease inhibitors, retest, confirmation, biochemical, luminescence, single concentration | shares compounds with SENP7 inh | Recombinant SENP8, Z-RLRGG-aminoluciferin luminescence, 60 min | inhibition, % at 12.5 µM | 40% of 6,200 active | AID 488912, 2010;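 active means mean inhibition across replicates above about 50%, limit read from the data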
SENP6 confirm – SENP6 protease inhibitors, confirmation, biochemical, luminescence, single concentration. shares compounds with SENP7 inh. recombinant SENP6, Z-RLRGG-aminoluciferin luminescence. inhibition, % at 12.5 µM. 58% of 6,200 active
SENP7 confirm – SENP7 protease inhibitors, retest, confirmation, biochemical, luminescence, single concentration; recombinant SENP7, Z-RLRGG-aminoluciferin luminescence, 40 min; shares compounds with SENP7 inh; 69% of 6,200 active; AID 488917, 2010; inhibition, % at 12.5 µM
Casp3 SENP sel – caspase-3 protease inhibitors, confirmation, selectivity assay for SENP inhibitor project, biochemical, single concentration; shares compounds with SENP7 inh; purified caspase-3, Z-DEVD-aminoluciferin luminescence, 60 min; inhibition, % at 12.5 µM; 60% of 6,200 active; AID 488918, 2010;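 active means mean inhibition above about 50%, limit read from the data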;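 further: plate controls were enzyme with DMSO for no effect and wells without caspase-3 for full effect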
SENP luc ctr – luminescence interference (SENP counter-screen). shares compounds with SENP7 inh. Pre-incubated SENP8/Z-RLRGG-aminoluciferin, luciferase luminescence interference. inhibition, % at 12.5 µM. 39% of 6,200 active;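 active means mean inhibition above about 50% when retested at one dose, limit read from the data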;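 further: plate controls were DMSO wells with completed reaction for no effect and substrate without enzyme for full effect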
The depositor's hits bear a star; x = no result shown. Rows were chosen to be rich in hits. Some 2.9% of all compounds tested hit in one or more screens of this group.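 How the source made its calls, unless noted: active means mean inhibition above about 50% in the one-dose retest (limit read from the data); inactive means the rest.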

SMILES	SENP8 block-1	SENP8 block-2	SENP7 inh	Apaf1 inhib	SENP1 inh	SENP6 inh	SENP8 confirm	SENP6 confirm	SENP7 confirm	Casp3 SENP sel	SENP luc ctr
Cc1nn2cc(-c3cccc(Cl)c3)cnc2c1Br	13	26	81*	-11	3	-17	9	11	38	33	1
COCCN(Cc1ccccc1)C(=O)c1cccc(S(=O)(=O)N2CCN(c3ccc(F)cc3)CC2)c1	9	8	-5	34	-9	-3	x	x	x	x	x
C(=N\Nc1nncc2ccccc12)/c1ccccc1	-28	24	30	-6	-2	33	x	x	x	x	x
OCc1nc2ccccc2n1CCCc1ccccc1	10	x	x	x	0	x	x	x	x	x	x
O=C(Nc1nc2ccccc2[nH]1)c1ccccc1[N+](=O)[O-]	12	3	2	-17	1	-9	x	x	x	x	x
COc1ccc(Cc2c(C3CCCCC3)nc3c(C)cc(Br)cn23)c(C)c1	-17	x	x	x	6	x	x	x	x	x	x
Cc1ccccc1-c1nc2sc(-c3ccccc3)cc2c(=O)o1	-41	37	84*	8	-19	80*	-21	-10	-7	9	-5
CCN(CC)c1ccc(C(=O)Nc2cccc(F)c2)cc1	-155	59*	59*	14	-2	84*	71*	74*	93*	64*	68*
CSc1nc2ccc(NC(=O)c3ccc(=O)n(C)n3)cc2s1	5	71*	84*	2	2	92*	-4	31	61*	55*	26
O=C(CNc1cccc2ccccc12)N/N=C/c1ccc(C(=O)O)cc1	-199	58*	30	9	-7	71*	-8	-3	-5	4	3
O=C(COc1ccc2ccc(=O)oc2c1)Nc1ccc(CCO)cc1	-59	0	0	-3	-2	-3	x	x	x	x	x
CN(C)S(=O)(=O)c1ccc(C(=O)Nc2ccc3c(c2)CCC3)cc1	10	9	2	3	2	-1	x	x	x	x	x
O=C(CCc1nnc2ccc(N3CCC4(CC3)OCCO4)nn12)Nc1ccc(F)cc1	-20	11	-7	6	0	-16	x	x	x	x	x
CCc1nc2c(OCc3ccc(OC)cc3)cccn2c1N(C)C(=O)c1ccc(OC)cc1	16	x	x	x	1	x	x	x	x	x	x
CCN(CC)S(=O)(=O)c1ccc(N=Nc2c(N)[nH]c(=O)[nH]c2=O)cc1	43*	20	26	-21	1	52*	15	11	14	37	2
O=C(/C=C/c1ccc(OC2CSC2)cc1)c1ccccc1	11	54*	55*	24	1	38	-2	15	6	-7	26
CC(=O)Nc1ccc(N=Cc2c(O)c3ccccc3oc2=O)cc1	-141	-35	-30	-5	-21	-27	x	x	x	x	x

Compound activity: PubChem, Sanford-Burnham Center for Chemical Genomics
